T/C, Activity and IC50 data for 21 compounds are collected here from ChEMBL document CHEMBL1150195, “The 1990 United States-Japan seminar on bioorganic marine chemistry, meeting report” (J Nat Prod, 1991).

One assay relates to P388. Put plainly: In vivo antitumor activity against mouse P388 cells at 0.125 mg/kg relative to control. Type of assay: functional.
Another assay relates to Candida albicans. Put plainly: Antifungal activity against Candida albicans in presence of 50 ppm ergosterol. The format is functional. The gist of the method: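 Candida albicans screened first by conventional agar disk diffusion. Samples active against C. albicans but not Escherichia coli were retested on agar-tryptic broth plates supplemented with ergosterol at 0–100 ppm. The assay picks out antifungal activity that depends on binding to membrane ergosterol.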

The nature of assay [1]: Inhibition of protein phosphatase 2A.
In a further assay the test system is L1210. The assay is described as follows: Cytotoxicity against mouse L1210 cells at 0.1 ug/ml. Type of assay: functional.
The next assay concerns HCT-116. Put plainly: Cytotoxicity against human HCT116 cells. Type of assay: functional, cell-based.
Another assay relates to B16. Put plainly: Cytotoxicity against mouse B16 cells. Type of assay: functional, cell-based.
A further assay has as its system KB. The assay is described as follows: Cytotoxicity against human KB cells. The format is functional, cell-based.
For a further assay, the system named is Leukemia cell. The assay is described as follows: In vivo antitumor activity against human leukemia cells xenografted in mouse at 160 ug/kg/injection relative to control. Type of assay: functional. In general terms: Xenograft models place foreign cells or tissue in a host animal.
In the next assay the test system is Melanoma cell. Put plainly: In vivo antitumor activity against human melanoma cells xenografted in mouse at 160 ug/kg//injection relative to control. Type of assay: functional.

Each structure is given as a SMILES string. In brackets after ≈: the same amount, converted by molar mass. A value given as a limit tells only on which side of the number the result lay.

In turn, `C/C=C\[C@H](C)[C@H]1O[C@@]1(C)[C@@H](O)[C@H]1COC(=O)[C@H](O)[C@@H](OC)[C@H](C)C(=O)[C@H](C)[C@@H](O)/C(C)=C/[C@H](C)C(=O)CC[C@@H](C)C1=O` returned a T/C with P388 of 190%.
`C[C@@H]1[C@H](O)[C@@H](C)/C=C/C=C/C=C/C=C/C=C/C=C/C=C/[C@H](O[C@@H]2O[C@H](C)[C@@H](O)[C@H](N)[C@@H]2O)C[C@@H]2O[C@](O)(C[C@@H](O)C[C@@H](O)[C@H](O)CC[C@@H](O)C[C@@H](O)CC(=O)O[C@H]1C)C[C@H](O)[C@H]2C(=O)O` [AMPHOTERICIN B]: the Activity with Candida albicans worked out at 50%.
In assay [1], `COC[C@@H]([C@H](O)[C@H](O)C(=O)NCC[C@H](C)c1nc(/C=C/C[C@@H]2O[C@]3(C[C@@H](O)[C@@H]2C)O[C@H]([C@H](C[C@H](O)[C@H](C)[C@H](O)[C@H](C)/C=C(C)/C(C)=C/C=C/C(C)=C\C#N)OC)[C@H](OP(=O)(O)O)C3(C)C)co1)N(C)C` [CALYCULIN A] gave an IC50 of 0.9 nM.
With `COC[C@@H]([C@H](O)[C@H](O)C(=O)NCC[C@H](C)c1nc(/C=C/C[C@@H]2O[C@]3(C[C@@H](O)[C@@H]2C)O[C@H]([C@H](C[C@H](O)[C@H](C)[C@H](O)[C@H](C)/C=C(C)/C(C)=C/C=C/C(C)=C/C#N)OC)[C@H](OP(=O)(O)O)C3(C)C)co1)N(C)C` [CALYCULIN B], it took 0.9 nM to reach half-maximal inhibition in assay [1] (IC50).
`COC[C@@H]([C@H](O)[C@H](O)C(=O)N[C@H](C)C[C@H](C)c1nc(/C=C/C[C@@H]2O[C@]3(C[C@@H](O)[C@@H]2C)O[C@H]([C@H](C[C@H](O)[C@H](C)[C@H](O)[C@H](C)/C=C(C)/C(C)=C/C=C/C(C)=C/C#N)OC)[C@H](OP(=O)(O)O)C3(C)C)co1)N(C)C` [CALYCULIN D] showed an IC50 in assay [1] of 0.9 nM.
Still for that read-out and setting: as for `COC[C@@H]([C@H](O)[C@H](O)C(=O)NCC[C@H](C)c1nc(/C=C/C[C@@H]2O[C@]3(C[C@@H](O)[C@@H]2C)O[C@H]([C@H](C[C@H](O)[C@H](C)[C@H](O)[C@H](C)/C=C(C)/C(C)=C\C=C\C(C)=C/C#N)OC)[C@H](OP(=O)(O)O)C3(C)C)co1)N(C)C` [CALYCULIN E], the figure is 0.9 nM.
As to `COC[C@@H]([C@H](O)[C@H](O)C(=O)NCC[C@H](C)c1nc(/C=C/C[C@@H]2O[C@]3(C[C@@H](O)[C@@H]2C)O[C@H]([C@H](C[C@H](O)[C@H](C)[C@H](O)[C@H](C)/C=C(C)/C(C)=C\C=C\C(C)=C\C#N)OC)[C@H](OP(=O)(O)O)C3(C)C)co1)N(C)C` [CALYCULIN F], the IC50 in assay [1] is 0.9 nM.
`COC[C@@H]([C@H](O)[C@H](O)C(=O)N[C@H](C)C[C@H](C)c1nc(/C=C/C[C@@H]2O[C@]3(C[C@@H](O)[C@@H]2C)O[C@H]([C@H](C[C@H](O)[C@H](C)[C@H](O)[C@H](C)/C=C(C)/C(C)=C\C=C\C(C)=C/C#N)OC)[C@H](OP(=O)(O)O)C3(C)C)co1)N(C)C` [CALYCULIN G] displayed an IC50 in assay [1] of 0.9 nM.
Still for that read-out and setting: as for `COC[C@@H]([C@H](O)[C@H](O)C(=O)N[C@H](C)C[C@H](C)c1nc(/C=C/C[C@@H]2O[C@]3(C[C@@H](O)[C@@H]2C)O[C@H]([C@H](C[C@H](O)[C@H](C)[C@H](O)[C@H](C)/C=C(C)/C(C)=C\C=C\C(C)=C\C#N)OC)[C@H](OP(=O)(O)O)C3(C)C)co1)N(C)C` [CALYCULIN H], the figure is 0.9 nM.
For the compound `COC[C@@H]([C@H](O)[C@H](O)C(=O)N[C@H](C)C[C@H](C)c1nc(/C=C/C[C@@H]2O[C@]3(C[C@@H](O)[C@@H]2C)O[C@H]([C@H](C[C@H](O)[C@H](C)[C@H](O)[C@H](C)/C=C(C)/C(C)=C/C=C/C(C)=C\C#N)OC)[C@H](OP(=O)(O)O)C3(C)C)co1)N(C)C` [CALYCULIN], the IC50 in assay [1] is 0.9 nM.
In the assay on L1210, `CC[C@H]1CCCC[C@@]2(C[C@@H]3CC[C@@H]4[C@H](C(=O)OCCCCCCCCCCCCCCCC(=O)N(CCCN)C[C@@H](O)CCN)[C@]5(CCC[C@@H](C)O5)N=C(N2)N34)O1` [CRAMBESCIDIN 800] gave an Activity of 98%.
As to `CC[C@H]1CCCC[C@@]2(C[C@@H]3CC[C@]4(O)[C@H](C(=O)OCCCCCCCCCCCCCCCC(=O)N(CCCN)C[C@@H](O)CCN)[C@]5(CCC[C@@H](C)O5)N=C(N2)N34)O1` [CRAMBESCIDIN 816], the Activity in the assay on L1210 worked out at 98%.
In the assay on L1210, `CC[C@@H]1CCCC[C@]2(C[C@H]3CCC4(O)C(C(=O)OCCCCCCCCCCCCCCCCC(=O)N(CCCN)CC(O)CCN)[C@@]5(CCC[C@H](C)O5)N=C(N2)N34)O1` (stereo partly drawn) [CRAMBESCIDIN 830] yielded an Activity of 98%.
Same read-out and setting: as for `CC[C@@H]1CCCC[C@]2(C[C@H]3CCC4(O)C(C(=O)OCCCCCCCCCCCCCCCCCC(=O)N(CCCN)CC(O)CCN)[C@@]5(CCC[C@H](C)O5)N=C(N2)N34)O1` (stereo partly drawn) [CRAMBESCIDIN 844], the figure is 98%.
Turning to `[H][C@]12Nc3c4cccc3[C@]13C1=C(N=C(O1)[C@H](C(C)C)NC(=O)[C@@H](NC(=O)[C@@H](O)C(C)C)Cc1ccc(c3c1)O2)c1nc(Cl)c(o1)-c1c(Cl)[nH]c2cccc-4c12` [DIAZONAMIDE A], the IC50 in the assay with HCT-116 and with B16 was less than 0.015 µg/mL throughout.
The compound `CO/N=C/CCCCCCC[C@@H](C)CCCCCCCCCCc1cccnc1` [IKIMINE A] came in with an IC50 in the assay on KB of 5 µg/mL (≈ 12.4 µM).
On the same count and under the same terms, the value for `CO[C@H]1C[C@H](CC[C@H](C)[C@H](O)[C@H](C)[C@H]2OC(=O)/C=C/C(C)=C/C[C@H](O)C[C@@H]3CCC[C@H](C[C@H](OC)[C@@H](C)[C@@H](O)C[C@@H](O)[C@H](C)[C@H](O)[C@@H](C)[C@H]([C@@H](C)CC[C@H]4C[C@H](OC)C[C@H](C)O4)OC(=O)/C=C/C(C)=C/C[C@H](O)C[C@@H]4C=CC[C@H](C[C@H](OC)[C@@H](C)[C@@H](O)C[C@@H](O)[C@@H]2C)O4)O3)O[C@@H](C)C1` [ISOSWINHOLIDE A] was 1.1 µg/mL (≈ 0.79 µM).
In the case of `CC[C@H](C)[C@H]1NC(=O)[C@@H](NC(=O)[C@@H](CC(C)C)N(C)C(=O)[C@@H]2CCCN2C(=O)C(C)=O)[C@@H](C)OC(=O)[C@H](Cc2ccc(OC)cc2)N(C)C(=O)[C@@H]2CCCN2C(=O)[C@H](CC(C)C)NC(=O)[C@@H](C)C(=O)[C@H](C(C)C)OC(=O)C[C@@H]1O` [PLITIDEPSIN], the figures for the T/C in the assay with Leukemia cell and in the assay on Melanoma cell were 210% and 218%, respectively.
Compound `CO[C@@H]1C[C@@H](O)C[C@@H](O)[C@H](C)[C@@H]([C@@H](C)[C@@H](O)[C@@H](C)CC[C@H]2C[C@H](OC)C[C@H](C)O2)OC(=O)/C=C/C(C)=C/C[C@H](O)C[C@@H]2C=CC[C@H](C[C@H](OC)[C@@H](C)[C@@H](O)C[C@@H](O)[C@H](C)[C@@H]([C@@H](C)[C@@H](O)[C@@H](C)CC[C@H]3C[C@H](OC)C[C@H](C)O3)OC(=O)/C=C/C(C)=C/C[C@H](O)C[C@@H]3CCC[C@H](C1)O3)O2` [SWINHOLIDE B] came in with an IC50 with KB of 0.04 µg/mL (≈ 0.029 µM).
Same read-out and setting: as for `CO[C@H]1C[C@H](CC[C@H](C)[C@H](O)[C@H](C)[C@H]2OC(=O)/C=C/C(C)=C/C[C@H](O)C[C@@H]3C=CC[C@@H](C[C@H](OC)[C@@H](C)[C@@H](O)C[C@@H](O)[C@H](C)[C@@H]([C@@H](C)[C@@H](O)[C@@H](C)CC[C@H]4C[C@H](OC)C[C@H](C)O4)OC(=O)/C=C/C(C)=C/C[C@H](O)C[C@@H]4C=CC[C@@H](C[C@H](OC)[C@@H](C)[C@@H](O)C[C@@H](O)[C@@H]2C)O4)O3)O[C@@H](C)C1` [Swinholide A], the figure is 0.04 µg/mL (≈ 0.0288 µM); as for `CO[C@H]1C[C@H](CC[C@H](C)[C@H](O)[C@H](C)[C@H]2OC(=O)/C=C/C(C)=C/C[C@H](O)C[C@@H]3CCC[C@H](C[C@H](OC)[C@@H](C)[C@@H](O)C[C@@H](O)[C@H](C)[C@@H]([C@@H](C)[C@@H](O)[C@@H](C)CC[C@H]4C[C@H](O)C[C@H](C)O4)OC(=O)/C=C/C(C)=C/C[C@H](O)C[C@@H]4C=CC[C@H](C[C@H](OC)[C@@H](C)[C@@H](O)C[C@@H](O)[C@@H]2C)O4)O3)O[C@@H](C)C1` [swiholide C], 0.04 µg/mL (≈ 0.029 µM).

What is called T/C is the result in the treated group divided by that in the control group, in per cent. Broadly, the IC50 is the concentration that inhibits the measured activity by half. High values mean weaker potency in that assay, low ones greater potency in that assay.
